Source: PubChem (Johns Hopkins Ion Channel Center)
KCNQ1 inh: blocks the human KCNQ1 potassium channel; P51787; CHO-K1 KCNQ1, FluxOR thallium flux fluorescence; stronger effect = higher value; B-score at 10 µM; actives 1.3% (n = 310,000);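 active = compounds whose thallium flux B-score, printed positive for inhibition, exceeds three library SD while starting fluorescence stays within three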;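 note: channel opened by potassium depolarization with thallium stimulus after 20 min compound exposure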
Kir21 inh: Kir2.1 (mouse) channel inhibition | B-score at 10 µM | AID 1672 | actives 0.85% (n = 310,000) | HEK293-Kir2.1, FluxOR thallium flux fluorescence; stronger effect = lower value | P35561;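 active = fluorescence ratio B-score at or below minus 3 SD of library scores, with starting-brightness B-score within 2 SD, cut at about -4.2 in these data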;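 note: channel flux triggered by added potassium and thallium sulfate stimulus; B-score of peak minus minimum fluorescence over baseline after thallium stimulus; more negative B-score means stronger Kir2.1 block with less thallium influx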
Target sequence (P35561 whole entry, looked up): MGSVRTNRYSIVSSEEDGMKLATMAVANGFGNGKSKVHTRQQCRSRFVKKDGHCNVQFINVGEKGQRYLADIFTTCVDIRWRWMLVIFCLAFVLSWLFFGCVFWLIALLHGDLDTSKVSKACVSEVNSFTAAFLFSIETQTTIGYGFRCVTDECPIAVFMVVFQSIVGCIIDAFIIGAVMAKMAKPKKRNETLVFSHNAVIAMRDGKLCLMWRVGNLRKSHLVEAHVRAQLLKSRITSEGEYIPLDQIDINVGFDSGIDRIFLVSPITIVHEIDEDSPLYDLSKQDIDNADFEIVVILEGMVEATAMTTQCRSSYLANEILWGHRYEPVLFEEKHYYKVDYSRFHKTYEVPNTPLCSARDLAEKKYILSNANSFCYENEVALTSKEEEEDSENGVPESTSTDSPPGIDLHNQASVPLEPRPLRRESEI
hERG protect: hERG (human) protection from proarrhythmic block; Q12809; CHO-hERG, FluxOR thallium flux, dofetilide IC70 present; activation (rescue from dofetilide block), less the hit threshold, % at 10 µM; actives 0.51% (n = 310,000); AID 1511;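 active = activation above the mean of controls blocked by dofetilide plus 5 SD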;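 note: thallium influx through hERG after potassium depolarization seen as dye fluorescence rise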
KCNK3 block: human KCNK3 channel inhibition, primary screen; actives 0.84% (n = 340,000); B-score at 10 µM; O14649; AID 602410; CHO-KCNK3 thallium flux, FluxOR fluorescence; stronger effect = lower value;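 active = B-score under library mean minus 4 SD, starting fluorescence ratio at most library mean plus 5 SD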;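 note: more negative B-score means stronger inhibition of thallium flux through KCNK3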
KCNQ1 pot: potentiates or activates the human KCNQ1 potassium channel; actives 0.35% (n = 310,000); CHO-K1 KCNQ1, thallium flux FluxOR fluorescence; stronger effect = higher value; B-score at 10 µM; P51787;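 active = fluorescence ratio B-score, a plate-corrected score, at least three library SD, with initial intensity B-score within 5 SD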
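Test system: CHO-K1 cells stably expressing KCNQ1 / Medium: assay buffer / Also added: depolarizing K+/Tl+ stimulus, K2SO4 and Tl2SO4 each 12.5 mM in 5x stock / Incubation: 90 min dye loading and 20 min compound exposure, both at room temperature / Signal: thallium influx via FluxOR fluorescence, kinetic imaging / Evaluation: B score of baseline-normalized fluorescence ratio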
KCNK9 block: blocks the human KCNK9 two-pore domain potassium channel. Q9NPC2. HEK293 KCNK9, FluxOR thallium flux fluorescence; stronger effect = lower value. B-score at 10 µM. actives 1.2% (n = 310,000);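 active = ratio B-score over 3 SD below the library mean, with starting fluorescence within 5 SD of its mean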;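 note: negative B-score means less thallium flux so channel inhibition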
Numbers stand for hits; i = inactive; nt = no result shown. Compounds with a hit are over-represented: about 3.7% of the library has one in this group of screens.

SMILES | KCNQ1 inh | Kir21 inh | hERG protect | KCNK3 block | KCNQ1 pot | KCNK9 block
O=C(OCC(=O)c1ccc(Cl)s1)c1ccc(CO)cc1 | i | i | i | i | i | i
CC[n+]1c(/C=C2/C=C(C)CC(C)C2)sc2ccccc21 (stereo unspecified) | 6 | i | i | i | i | i
CCc1ccc2oc(=O)cc(CN(C)Cc3ccccc3)c2c1 | i | i | i | i | i | i
N#C/C(=C\c1c(Oc2ccc(Cl)cc2)nc2ccccn2c1=O)C(=O)NC1CCS(=O)(=O)C1 (stereo unspecified) | i | -4.4 | i | i | i | i
Cn1c(=O)c(C#N)c(-c2ccc(F)cc2)c2cc(C(=O)c3cc(Cl)cc(Cl)c3O)cnc21 | 11 | i | i | i | i | i
COc1ccc(C(=O)NC(=S)N(C)C2CCCCC2)cc1Br | i | i | 6.2 | i | i | i
Oc1ccccc1CNc1cccc2cccnc12 | i | i | i | i | i | -7.29
Cc1cc(NC(=O)C(Cl)Cl)cc2c1OCO2 | nt | nt | nt | i | nt | nt
C=CCn1c(NCc2c[nH]c3ccccc23)nc2ccccc21 | i | -5.6 | i | i | i | i
COCCNC(=O)/C(C#N)=C/c1ccc(OC(=O)c2cccs2)c(OC)c1 | i | -6.02 | i | i | i | i
CCCn1c(SCC(=O)N2CC(=O)Nc3ccccc32)nc2ccccc21 | i | -6.9 | i | i | i | i
CS(=O)(=O)CCC(C(=O)OCC(=O)c1ccc(Cl)cc1)N1C(=O)c2ccccc2C1=O (stereo unspecified) | i | i | i | i | i | i
O=C(CSc1nc2ccccc2n1Cc1ccccc1)N/N=C/c1ccccc1C(=O)O | i | i | i | i | i | i
O=C(CCCc1nc2ccccc2s1)NCc1ccccc1 | i | i | i | i | i | i
Cc1ccc(CNCC(O)c2ccccc2)s1 (stereo unspecified) | i | -5.3 | i | i | i | i
CC(=O)c1c(C)[nH]c(C(=O)Nc2nc(-c3ccc(-c4ccccc4)cc3)cs2)c1C | 8 | i | i | i | i | i
S=C(NCCSCc1c(Cl)cccc1Cl)Nc1ccccc1 | i | -5.1 | i | i | i | i
CCSc1nc(-c2cccs2)nc2ccccc12 | i | i | i | i | i | i
Cc1ccc(N=Cc2nc(-c3ccc(C)cc3)oc2O)cc1 | i | i | i | i | i | i
CCOc1ccccc1OCCOCCN1CCN(Cc2ccccc2)CC1 | i | i | i | i | i | i
COc1cc(NC(=S)NNC(=O)C(C)(C)O)cc(OC)c1 | i | i | 8.9 | i | i | i
COc1ccc(C)cc1S(=O)(=O)NCc1cccs1 | i | i | i | i | i | i
CCCC(c1nnnn1C(C)(C)CC)N(Cc1ccco1)Cc1cc2ccc(OC)cc2[nH]c1=O (stereo unspecified) | i | i | i | i | i | -6.8
COc1c(C(=O)Nc2nccs2)ccc2ccccc12 | i | i | i | i | i | i
Cn1nccc1C(=O)OCC(=O)Nc1cccc(Cl)c1 | nt | nt | nt | i | nt | nt
SMILES | KCNQ1 inh | Kir21 inh | hERG protect | KCNK3 block | KCNQ1 pot | KCNK9 block
Cc1ccc(C)c(N2CCN(C(=O)CCc3nc(-c4ccccc4)no3)CC2)c1 | nt | nt | nt | i | nt | nt
Cc1ccc(S(=O)(=O)N2CCN(C(=O)COC(=O)CSc3ccccc3)CC2)c(C)c1 | i | i | i | i | i | i
CCNC(=S)N1CCN(c2nc(CC)nc3sc4c(c23)CCCC4)CC1 | i | i | i | -12 | i | i
Cc1ccsc1/C=N/NC(=O)C(N)=O | i | i | 4.7 | i | i | i
CCCCN1C(=S)NC[C@@H]1c1ccccc1 | i | i | i | i | i | i
CCN1CCN(C(=O)c2ccc3c(c2)c(C)c(C)n3Cc2ccccc2)CC1 | i | i | i | i | i | i
COc1ccc(C(CNC(=O)COc2ccccc2)N2CCCCC2)cc1 (stereo unspecified) | nt | nt | nt | i | nt | nt
CCC(c1nnnn1Cc1ccccc1)N(Cc1ccco1)Cc1cc2cc(OC)ccc2[nH]c1=O (stereo unspecified) | i | i | i | i | i | i
Cc1noc(C)c1C(=O)Nc1ccccc1N1CCOCC1 | nt | nt | nt | i | nt | nt
O=C(Nc1ccccc1F)NC1CCCCCCC1 | i | i | i | i | i | i
CCCn1c2c(c(O)c(C(=O)Nc3nccs3)c1=O)CCCC2 | i | i | i | i | i | -6.6
CCCCNC(=O)c1cc2nc3c(c(C(F)(F)F)n2n1)CCc1ccccc1-3 | i | i | i | i | i | i
Cc1ccc(-c2c(=O)n(O)c3ccccc3[n+]2[O-])cc1 | i | i | i | i | 17 | i
CC1C/C(=N/Nc2nc3ccccc3[nH]2)CC(C)(C)C1 (stereo unspecified) | i | i | i | i | i | i
CC(C)NC(=NCc1ccc(Cl)cc1Cl)Nc1ccccc1 | 6 | i | i | i | i | i
O=C(COC(=O)c1cc(-c2ccccc2Cl)nc2ccccc12)Nc1ncc(C(F)(F)F)cc1Cl | i | i | i | i | i | i
Cc1cc(N/N=C2\CC(C)CC(C)(C)C2)nc2ccccc12 (stereo unspecified) | 14 | i | i | i | i | i
Cc1ccc(S(=O)(=O)NC(C(=O)Oc2ccc3ccc(=O)oc3c2)c2ccccc2)cc1 (stereo unspecified) | i | i | i | i | i | i
CC(C)(C)OC(=O)N1CCCC(C(=O)Nc2ccc(C(=O)NCc3ccccc3)cc2)C1 (stereo unspecified) | nt | nt | nt | i | nt | nt
C=CCNC(=O)C1CC1(c1ccc(C)cc1)c1ccc(C)cc1 (stereo unspecified) | i | i | i | i | i | i
Cc1cccc(N2CCN(C(=O)c3ccncc3)CC2C)c1 (stereo unspecified) | i | i | 6.1 | i | i | i
CC(=O)N(Cc1c(C)nn(-c2ccccc2)c1Cl)c1ccc(Cl)cc1 | i | -5.1 | i | i | i | i
Cc1ccc(/C(O)=C/C(=O)C(=O)NNC(=O)C(O)(c2ccccc2)c2ccccc2)cc1 | i | i | i | i | 13 | i
O=C(N/N=C/c1cccnc1)c1ccccc1OCc1cccc(Br)c1 | i | i | i | i | i | i
Cc1ccc(Cl)cc1N1CCN(Cc2nnnn2C2CCCCC2)CC1 | i | i | i | -11 | i | i
